Measured values reported in ChEMBL document CHEMBL5230083, “Novel 2, 5-diketopiperazine derivatives as potent selective histone deacetylase 6 inhibitors: Rational design, synthesis and antiproliferative activity” (Eur J Med Chem, 2020).

What was measured:
MDA-MB-435 = assay: Antiproliferative activity against human MDA-MB-435 cells assessed as cell growth at 10 uM incubated for 48 hrs by SRB assay relative to control; format: functional; settings: read-out: Activity
Outline: (§1)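 Single-concentration screen at 10 μM run by NCI on its NCI-60 human tumour panel (blood, lung, colon, CNS, melanoma, ovary, kidney, prostate, breast), following the NCI-60 published methodology. Read-out is growth percent relative to untreated cells.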

SW-620 = assay: Antiproliferative activity against human SW620 cells assessed as cell growth at 10 uM incubated for 48 hrs by SRB assay relative to control; format: functional; settings: read-out: Activity
Outline: (§2)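 NCI-60 single-dose screen: compounds tested at 10 μM, and growth percent of each cell line calculated. The full method follows the NCI DTP protocol.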

NCI-H23 = assay: Antiproliferative activity against human NCI-H23 cells assessed as cell growth at 10 uM incubated for 48 hrs by SRB assay relative to control; format: functional; settings: read-out: Activity; outline: as §1
SF-295 = assay: Antiproliferative activity against human SF-295 cells assessed as cell growth at 10 uM incubated for 48 hrs by SRB assay relative to control; format: functional; settings: read-out: Activity; outline: as §1
MDA-MB-468 = assay: Antiproliferative activity against human MDA-MB-468 cells assessed as cell growth at 10 uM incubated for 48 hrs by SRB assay relative to control; format: functional; settings: read-out: Activity; outline: as §1
HOP-62 = assay: Antiproliferative activity against human HOP-62 cells assessed as cell growth at 10 uM incubated for 48 hrs by SRB assay relative to control; format: functional; settings: read-out: Activity; outline: as §1
SNB-19 = assay: Antiproliferative activity against human SNB-19 cells assessed as cell growth at 10 uM incubated for 48 hrs by SRB assay relative to control; format: functional; settings: read-out: Activity; outline: as §2
MCF7 = assay: Antiproliferative activity against human MCF7 cells assessed as cell growth at 10 uM incubated for 48 hrs by SRB assay relative to control; format: functional; settings: read-out: Activity; outline: as §1
MDA-MB-231 = assay: Antiproliferative activity against human MDA-MB-231 cells assessed as cell growth at 10 uM incubated for 48 hrs by SRB assay relative to control; format: functional; settings: read-out: Activity; outline: as §1
A549 = assay: Antiproliferative activity against human A549 cells assessed as cell growth at 10 uM incubated for 48 hrs by SRB assay relative to control; format: functional; settings: read-out: Activity; outline: as §1
HCC 2998 = assay: Antiproliferative activity against human HCC 2998 cells assessed as cell growth at 10 uM incubated for 48 hrs by SRB assay relative to control; format: functional; settings: read-out: Activity; outline: as §1
K562 = assay: Antiproliferative activity against human K562 cells assessed as cell growth at 10 uM incubated for 48 hrs by SRB assay relative to control; format: functional; settings: read-out: Activity; outline: as §1
PC-3 = assay: Antiproliferative activity against human PC-3 cells assessed as cell growth at 10 uM incubated for 48 hrs by SRB assay relative to control; format: functional; settings: read-out: Activity; outline: as §1
NCI-H322M = assay: Antiproliferative activity against human NCI-H322M cells assessed as cell growth at 10 uM incubated for 48 hrs by SRB assay relative to control; format: functional; settings: read-out: Activity; outline: as §1
MOLT-4 = assay: Antiproliferative activity against human MOLT-4 cells assessed as cell growth at 10 uM incubated for 48 hrs by SRB assay relative to control; format: functional; settings: read-out: Activity; outline: as §1
[1] = target: T1, Protein deacetylase HDAC6 (Homo sapiens, UniProt Q9UBN7); assay: Inhibition of HDAC6 (unknown origin) using Fluor de lys as substrate by fluorescence based analysis
T1 sequence (Q9UBN7 whole entry): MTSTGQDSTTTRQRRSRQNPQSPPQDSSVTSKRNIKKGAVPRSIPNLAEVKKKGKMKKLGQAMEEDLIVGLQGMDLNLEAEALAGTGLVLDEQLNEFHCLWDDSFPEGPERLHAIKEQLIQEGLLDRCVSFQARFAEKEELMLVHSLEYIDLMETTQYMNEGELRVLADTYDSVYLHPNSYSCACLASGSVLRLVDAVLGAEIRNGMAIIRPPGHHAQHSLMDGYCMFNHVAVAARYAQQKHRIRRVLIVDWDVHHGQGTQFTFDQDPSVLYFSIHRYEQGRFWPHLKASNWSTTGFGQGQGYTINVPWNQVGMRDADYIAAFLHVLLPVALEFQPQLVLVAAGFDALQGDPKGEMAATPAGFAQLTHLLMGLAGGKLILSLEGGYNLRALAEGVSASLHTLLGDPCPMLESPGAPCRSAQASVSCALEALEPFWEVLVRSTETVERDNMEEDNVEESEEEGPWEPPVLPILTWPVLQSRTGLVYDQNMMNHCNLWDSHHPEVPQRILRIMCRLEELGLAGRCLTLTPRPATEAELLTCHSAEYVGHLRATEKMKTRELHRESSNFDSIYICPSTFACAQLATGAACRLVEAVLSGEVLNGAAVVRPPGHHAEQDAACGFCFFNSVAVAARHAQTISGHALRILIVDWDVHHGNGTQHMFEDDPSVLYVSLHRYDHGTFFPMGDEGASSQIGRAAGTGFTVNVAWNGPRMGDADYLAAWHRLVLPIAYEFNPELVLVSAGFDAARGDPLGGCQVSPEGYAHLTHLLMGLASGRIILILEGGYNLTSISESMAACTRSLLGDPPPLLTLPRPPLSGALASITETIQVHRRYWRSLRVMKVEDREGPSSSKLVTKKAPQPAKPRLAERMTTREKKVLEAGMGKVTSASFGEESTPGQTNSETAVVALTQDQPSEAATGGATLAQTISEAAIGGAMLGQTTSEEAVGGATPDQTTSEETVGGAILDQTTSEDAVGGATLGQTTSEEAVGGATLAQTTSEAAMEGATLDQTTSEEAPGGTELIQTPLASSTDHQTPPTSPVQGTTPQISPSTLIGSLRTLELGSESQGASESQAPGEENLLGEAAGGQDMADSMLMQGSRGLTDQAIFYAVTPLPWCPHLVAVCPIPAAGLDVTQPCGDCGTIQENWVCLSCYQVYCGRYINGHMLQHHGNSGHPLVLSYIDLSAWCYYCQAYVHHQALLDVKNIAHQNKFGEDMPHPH

RPMI-8226 = assay: cells; format: functional, cell-based; settings: Homo sapiens, RPMI-8226, 72 h
Histone deacetylase 1 = Histone deacetylase 1 (Homo sapiens, UniProt Q13547); assay: Inhibition of HDAC1 (unknown origin) using Fluor de lys as substrate by fluorescence based analysis
Chain of Histone deacetylase 1 (Q13547 whole entry): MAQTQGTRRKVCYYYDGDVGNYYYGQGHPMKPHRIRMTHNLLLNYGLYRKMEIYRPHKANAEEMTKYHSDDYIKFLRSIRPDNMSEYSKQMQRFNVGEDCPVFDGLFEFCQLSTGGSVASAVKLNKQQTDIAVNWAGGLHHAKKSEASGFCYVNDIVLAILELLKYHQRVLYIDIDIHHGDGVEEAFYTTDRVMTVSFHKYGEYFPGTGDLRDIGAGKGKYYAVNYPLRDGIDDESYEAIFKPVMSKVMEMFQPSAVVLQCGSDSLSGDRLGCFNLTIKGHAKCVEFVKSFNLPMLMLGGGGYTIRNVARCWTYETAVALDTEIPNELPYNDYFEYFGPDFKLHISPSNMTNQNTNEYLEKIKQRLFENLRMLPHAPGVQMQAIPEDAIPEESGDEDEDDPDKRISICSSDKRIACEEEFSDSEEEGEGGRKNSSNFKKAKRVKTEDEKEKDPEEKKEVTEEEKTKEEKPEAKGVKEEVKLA

T47D = assay: Antiproliferative activity against human T47D cells assessed as cell growth at 10 uM incubated for 48 hrs by SRB assay relative to control; format: functional; settings: read-out: Activity; outline: as §2
RXF 393 = assay: Antiproliferative activity against human RXF 393 cells assessed as cell growth at 10 uM incubated for 48 hrs by SRB assay relative to control; format: functional; settings: read-out: Activity; outline: as §1
HCT-116 = assay: Antiproliferative activity against human HCT-116 cells assessed as cell growth at 10 uM incubated for 48 hrs by SRB assay relative to control; format: functional; settings: read-out: Activity; outline: as §1
IGROV-1 = assay: Antiproliferative activity against human IGROV-1 cells assessed as cell growth at 10 uM incubated for 48 hrs by SRB assay relative to control; format: functional; settings: read-out: Activity; outline: as §1
NCI-H522 = assay: Antiproliferative activity against human NCI-H522 cells assessed as cell growth at 10 uM incubated for 48 hrs by SRB assay relative to control; format: functional; settings: read-out: Activity; outline: as §1

IC50 [1]	IC50 (RPMI-8226)	IC50 (Histone deacetylase 1)	Compound	growth at 10 µM (MDA-MB-435)	growth at 10 µM (SW-620)	growth at 10 µM (NCI-H23)	growth at 10 µM (SF-295)	growth at 10 µM (MDA-MB-468)	growth at 10 µM (HOP-62)	growth at 10 µM (SNB-19)	growth at 10 µM (MCF7)	growth at 10 µM (MDA-MB-231)	growth at 10 µM (A549)	growth at 10 µM (HCC 2998)	growth at 10 µM (K562)	growth at 10 µM (PC-3)	growth at 10 µM (NCI-H322M)	growth at 10 µM (MOLT-4)	growth at 10 µM (T47D)	growth at 10 µM (RXF 393)	also measured
0.00073 µM	33.2 µM	8.02 µM	O=C1CN(Cc2ccc(C(=O)NO)cc2)C(=O)[C@@H](Cc2c[nH]c3ccccc23)N1	102%	103%	101%	105%	107%	102%	96.8%	96.7%	107%	96.6%	103%	100%	97.5%	99.1%	86.8%	87.3%	105%	growth at 10 µM (HCT-116): 54.9%; growth at 10 µM (IGROV-1): 101%; growth at 10 µM (NCI-H522): 96.7%
0.00983 µM	11.7 µM	9.64 µM	O=C(NO)c1ccc(CN2CC(=O)N(Cc3ccccc3)[C@H](Cc3ccccc3)C2=O)cc1	91.3%	94.1%	86.7%	100%	79.9%	87.8%	85.4%	82.9%	95.2%	95.1%	85.9%	76.4%	76.5%	89.5%	76.7%	69.1%	86%	growth at 10 µM (HCT-116): 84.1%; growth at 10 µM (IGROV-1): 89%; growth at 10 µM (NCI-H522): 69.8%
